Experimental data from different studies.
CA1: Carbonic anhydrase 1 (CA1, Homo sapiens, UniProt P00915)
SLC22A11: Solute carrier family 22 member 11 (SLC22A11, Homo sapiens, UniProt Q9NSA0)
ADRA2A: Alpha-2A adrenergic receptor (ADRA2A, Homo sapiens, UniProt P08913)
Protein phosphatase methylesterase 1: Protein phosphatase methylesterase 1 (Homo sapiens, UniProt Q9Y570)

O=C(Nc1ccc(C(F)(F)F)cc1)Nc1ccc2c(c1)C=CCP(=O)(O)O2 — Ki (CA1; enzyme activity, inhibitor, stopped-flow): > 10 µM
CC(C)C[C@H]1C(=O)N2CCC[C@H]2[C@]2(O)O[C@](NC(=O)[C@@H]3C=C4c5cccc6[nH]c(Br)c(c56)C[C@H]4N(C)C3)(C(C)C)C(=O)N12 — IC50 (Synaptic vesicular amine transporter (SLC18A2, Homo sapiens, UniProt Q05940); transporter uptake, inhibitor): 4.85 µM
CCOC(=O)c1ccc(OC(=O)CCCCCN=C(N)N)cc1 — IC50 (Tryptase gamma (Homo sapiens, UniProt Q9NRR2); enzyme activity, inhibitor): 1.99 µM
O=C(Nc1ccc2c(c1)C=CCP(=O)(O)O2)c1ccc2ccccc2c1 — Ki (CA1; enzyme activity, inhibitor, stopped-flow): > 10 µM
N#Cc1c(Cl)c(Cl)c(Cl)c(C#N)c1Cl — IC50 (SLC22A11; transporter uptake, inhibitor): 7.3 µM
CC(=O)c1c(C)c2cnc(Nc3ccc(C4CCN(CCS(C)(=O)=O)CC4)cn3)nc2n(C2CCCC2)c1=O — IC50 (Cytochrome P450 2C19 (CYP2C19, Homo sapiens, UniProt P33261); enzyme activity, inhibitor; human, liver microsomes): > 10 µM
CC[C@H](C)[C@H](NC(=O)[C@H](CCCCNC(=O)CN(CCNC(=O)CN(CCNC(=O)CN(CCNC(=O)CN(CCNC(=O)[C@H](CCCNC(=N)N)NC(C)=O)C(=O)Cn1ccc(N)nc1=O)C(=O)Cn1cnc2c(=O)[nH]c(N)nc21)C(=O)Cn1cnc2c(=O)[nH]c(N)nc21)C(=O)Cn1ccc(N)nc1=O)NC(=O)[C@H](C)NC(=O)[C@H](CCCNC(=N)N)NC(=O)[C@H](CCCCN)NC(=O)[C@H](CCC(N)=O)NC(=O)[C@H](CCC(N)=O)NC(=O)[C@H](CC(N)=O)NC(=O)[C@@H](NC(=O)[C@H](CC(C)C)NC(=O)[C@H](CC(N)=O)NC(=O)[C@@H]1CCCN1C(=O)[C@H](CC(=O)O)NC(=O)[C@H](CC(C)C)NC(=O)[C@H](C)NC(=O)[C@H](CS)NC(=O)[C@H](CCCC(=O)NCCN(CC(=O)NCCN(CC(=O)NCCN(CC(=O)NCCN(CC(N)=O)C(=O)Cn1cnc2c(=O)[nH]c(N)nc21)C(=O)Cn1ccc(N)nc1=O)C(=O)Cn1ccc(N)nc1=O)C(=O)Cn1cnc2c(=O)[nH]c(N)nc21)NC(=O)[C@H](Cc1c[nH]c2ccccc12)NC(=O)[C@H](Cc1ccc(O)cc1)NC(=O)[C@H](CCCNC(=N)N)NC(=O)[C@H](CC(N)=O)NC(=O)[C@H](CCCNC(=N)N)NC(=O)[C@H](CC1CCCCC1)NC(=O)[C@H](CCC(=O)O)NC(=O)[C@H](CCCCN)NC(=O)[C@H](CO)NC(=O)[C@H](Cc1ccccc1)NC(C)=O)[C@@H](C)O)C(=O)N[C@@H](CCCNC(=N)N)C(=O)N[C@@H](CO)C(=O)N[C@H](C(=O)N[C@@H](Cc1ccc(O)cc1)C(=O)N[C@@H](CCC(=O)O)C(=O)N[C@@H](CCC(=O)O)C(N)=O)[C@@H](C)CC — Kd (Receptor tyrosine-protein kinase erbB-2 (ERBB2, Homo sapiens, UniProt P04626); binding, SPR): 0.00058 µM
COc1cc2c(cc1OC)CN(CCc1ccc(NC(=O)c3cccc4c(=O)c5cccc(OC)c5[nH]c34)cc1)CC2 — Ki (ADRA2A; cell-free assay): 1.37 µM
C[CH2][Hg][S]c1ccccc1C(=O)[O-].[Na+] — IC50 (SLC22A11; transporter uptake, inhibitor): 5 µM
O=C(Nc1ccc2c(c1)C=CCP(=O)(O)O2)Nc1ccccc1Br — Ki (CA1; enzyme activity, inhibitor, stopped-flow): > 10 µM
O=P(Oc1ccccc1)(Oc1ccccc1)C(NCc1cncc2ccccc12)c1ccc(O)cc1 (stereo not drawn) — IC50 (Protein phosphatase methylesterase 1; enzyme activity, inhibitor; lysate): 15.5 µM
NC(=S)N/N=C1/c2ccccc2[C@@H]2[C@H]1[C@@H](c1ccoc1)[C@H](C(=O)c1ccco1)[C@H]2c1ccoc1 — IC50 (Carbonic anhydrase 2 (CA2, Homo sapiens, UniProt P00918); enzyme activity, inhibitor, absorbance): 0.748 µM
CCCCC1CNC2CCc3ccc(OC)cc3C12 (racemic) — Ki (ADRA2A; ligand displacement, radioligand): 0.26 µM
O=C(Nc1cccc(F)c1)Nc1ccc2c(c1)C=CCP(=O)(O)O2 — Ki (CA1; enzyme activity, inhibitor, stopped-flow): > 10 µM
O=C(CP(=O)(Oc1ccccc1)Oc1ccccc1)N/N=C/c1ccncc1Br — IC50 (Protein phosphatase methylesterase 1; enzyme activity, inhibitor; lysate): 7 µM
